Measured values pooled from the literature.
DRD3: D(3) dopamine receptor (DRD3, Homo sapiens, UniProt P35462)
USP51: Ubiquitin carboxyl-terminal hydrolase 51 (USP51, Homo sapiens, UniProt Q70EK9)
CA12: Carbonic anhydrase 12 (CA12, Homo sapiens, UniProt O43570)
SLC6A3: Sodium-dependent dopamine transporter (SLC6A3, Homo sapiens, UniProt Q01959)

| target | test | system | setting | inhibition | SMILES |
| --- | --- | --- | --- | --- | --- |
| DRD3 | enzyme activity, inhibitor |  | 10 µM | -12.1% | Cc1ccccc1OCC(O)CN1CCN(CC(O)COc2ccccc2C)CC1 (stereo not drawn) |
| USP51 | enzyme activity, inhibitor |  | 5 µM | 29% | CC(=O)c1ccc(O)c(C(=O)O)c1 |
| CA12 | enzyme activity, inhibitor, absorbance |  | 10 µM | 73.9% | Cc1ccc(-c2nn(-c3ccccc3)cc2C2c3sc(=O)[nH]c3SC3C(=O)N(c4ccccc4)C(=O)C32)cc1 (stereo not drawn) |
| USP51 | enzyme activity, inhibitor |  | 5 µM | 0% | OC[C@H]1NC[C@H](O)[C@@H](O)[C@@H]1O |
| DRD3 | enzyme activity, inhibitor |  | 10 µM | -20.3% | COc1ccccc1N1CCN(CC(O)Cn2cnc3c2c(=O)n(C)c(=O)n3C)CC1 (stereo not drawn) |
| CA12 | enzyme activity, inhibitor, absorbance |  | 1 µM | 58.2% | CCOC(=O)C1CSc2[nH]c(=O)sc2C1c1cn(-c2ccccc2)nc1-c1ccc(OC)cc1 (stereo not drawn) |
| DRD3 | enzyme activity, inhibitor |  | 10 µM | 8.6% | COc1cc(OC)c(OC)cc1CN1CCN(Cc2c[nH]c3ccccc23)CC1 |
| CA12 | enzyme activity, inhibitor, absorbance |  | 1 µM | 73.2% | CCOC(=O)C1CSc2[nH]c(=O)sc2C1c1cn(-c2ccccc2)nc1-c1ccc(Cl)cc1 (stereo not drawn) |
| DRD3 | enzyme activity, inhibitor |  | 10 µM | 5.54% | CC(=O)Nc1ccc(N2C(=O)CC(NCCc3ccccc3)C2=O)cc1 (stereo not drawn) |
| SLC6A3 | cell-free assay |  | 10 µM | 48.8% | O=C(c1ccc(Cl)cc1)N(Cc1ccccc1)C1CCCCC1 |
| CA12 | enzyme activity, inhibitor, absorbance |  | 10 nM | 10.6% | CCOC(=O)C1CSc2[nH]c(=O)sc2C1c1cn(-c2ccccc2)nc1-c1ccccc1 (stereo not drawn) |
| SLC6A3 | transporter uptake, inhibitor | HEK293 | 1 µM | 19.8% | Clc1ccc(C(c2ccc(Cl)cc2)c2nnnn2CCCN2CCC(CCCc3ccccc3)CC2)cc1 |
| CA12 | enzyme activity, inhibitor, absorbance |  | 10 nM | 11.9% | CCOC(=O)C1CSc2[nH]c(=O)sc2C1c1cn(-c2ccccc2)nc1-c1ccc(C)cc1 (stereo not drawn) |
| SLC6A3 | transporter uptake, inhibitor | HEK293 | 1 µM | 93.5% | Fc1ccc(C(c2ccc(F)cc2)c2nnnn2CCCN2CCC(Cc3ccccc3)CC2)cc1 |
| USP51 | enzyme activity, inhibitor |  | 5 µM | 99% | O=C(O)c1cc(O)c(O)c(O)c1 |
| CA12 | enzyme activity, inhibitor, absorbance |  | 10 nM | 28.1% | N#CC1CSc2[nH]c(=O)sc2C1c1cn(-c2ccccc2)nc1-c1ccc(Br)cc1 (stereo not drawn) |
| DRD3 | enzyme activity, inhibitor |  | 10 µM | 63.4% | O=C1C2CCCN2C(=O)N1CCCCN1CCN(c2cccc(Cl)c2)CC1 (stereo not drawn) |
| USP51 | enzyme activity, inhibitor |  | 5 µM | 7% | COc1ccc(-c2oc3c(CC=C(C)C)c(O[C@@H]4O[C@H](CO)[C@@H](O)[C@H](O)[C@H]4O)cc(O)c3c(=O)c2O[C@@H]2O[C@@H](C)[C@H](O)[C@@H](O)[C@H]2O)cc1 |
| DRD3 | enzyme activity, inhibitor |  | 10 µM | -24.9% | Cc1[nH]n(-c2ccc([N+](=O)[O-])cc2)c(=O)c1C=NCCN1CCN(C(=O)c2cccc(F)c2)CC1 |
| USP51 | enzyme activity, inhibitor |  | 5 µM | 24% | Nc1ncnc2c1ncn2[C@@H]1O[C@H](CO)[C@@H](O)[C@H]1O |
| SLC6A3 | transporter uptake, inhibitor | HEK293 | 1 µM | 74.6% | Clc1ccc(C(c2ccccc2)c2nnnn2CCCCN2CCC(CCc3ccccc3)CC2)cc1 (stereo not drawn) |
| USP51 | enzyme activity, inhibitor |  | 5 µM | 2% | O=C1C[C@@H](c2ccccc2)Oc2cc(O)cc(O)c21 |
| DRD3 | enzyme activity, inhibitor |  | 10 µM | 47.3% | Cc1ccccc1N1CCN(CCCCN2C(=O)C3CCCN3C2=O)CC1 (stereo not drawn) |
| USP51 | enzyme activity, inhibitor |  | 5 µM | 14% | O=C1c2cccc(O)c2C(=O)c2c(O)cccc21 |
| DRD3 | enzyme activity, inhibitor |  | 10 µM | 42.5% | O=C1C2CCCN2C(=O)N1CCCCN1CCN(c2cccc(C(F)(F)F)c2)CC1 (stereo not drawn) |
| CA12 | enzyme activity, inhibitor, absorbance |  | 10 µM | 81% | CCOC(=O)C1CSc2[nH]c(=O)sc2C1c1cn(-c2ccccc2)nc1-c1ccc(Br)cc1 (stereo not drawn) |
| SLC6A3 | transporter uptake, inhibitor | HEK293 | 1 µM | 90.8% | Clc1ccc(C(c2ccc(Cl)cc2)c2nnnn2CCCN2CCC(Cc3ccccc3)CC2)cc1 |
| CA12 | enzyme activity, inhibitor, absorbance |  | 10 µM | 49.8% | O=C1NC(=S)C(=Cc2cn(-c3ccccc3)nc2-c2ccc(Br)cc2)S1 |
| SLC6A3 | transporter uptake, inhibitor | HEK293 | 1 µM | 69% | Clc1ccc(C(c2ccccc2)c2nnnn2CCCCN2CCC(CCCc3ccccc3)CC2)cc1 (stereo not drawn) |
| USP51 | enzyme activity, inhibitor |  | 5 µM | 31% | O=C(O)CC(O)C(=O)O (stereo not drawn) |
